Experiments:
DU-145 = experiment: Antiproliferative activity against human DU145 cells assessed as reduction in cell viability incubated for 48 hrs by MTT assay; assay type: functional, cell-based; conditions: DU-145, 48 h
Summary of the method: (§1)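 Growth inhibition was measured in vitro on human lines: HEK293 (embryonic kidney), PNT1A (normal prostate epithelium immortalized with SV40), PC3 and DU145 (prostate cancer), KK47 and T24 (bladder carcinoma) and 786-O (kidney carcinoma). IC50 in µM was taken from dose–response curves for each cell line.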

KK-47 cell line = experiment: Antiproliferative activity against human KK47 cells assessed as reduction in cell viability incubated for 48 hrs by MTT assay; assay type: functional, cell-based; conditions: KK-47, 48 h; summary of the method: as §1
T-24 = experiment: Antiproliferative activity against human T24 cells assessed as reduction in cell viability incubated for 48 hrs by MTT assay; assay type: functional, cell-based; conditions: T-24, 48 h; summary of the method: as §1
PC-3 = experiment: Antiproliferative activity against human PC3 cells assessed as reduction in cell viability incubated for 48 hrs by MTT assay; assay type: functional, cell-based; conditions: PC-3, 48 h; summary of the method: as §1
PNT1A = experiment: Cytotoxicity against human PNT1A cells assessed as reduction in cell viability incubated for 48 hrs by MTT assay; assay type: cell-based; summary of the method: as §1
786-0 = experiment: Antiproliferative activity against human 786-O cells assessed as reduction in cell viability incubated for 48 hrs by MTT assay; assay type: functional, cell-based; conditions: 786-0, 48 h; summary of the method: as §1
HEK293 = experiment: Cytotoxicity against human HEK293 cells assessed as reduction in cell viability incubated for 48 hrs by MTT assay; assay type: cell-based; conditions: HEK293, 48 h; summary of the method: as §1
L5178Y = experiment: Antiproliferative activity against mouse L5178Y cells assessed as reduction in cell viability; assay type: functional, cell-based
[1] = Antiproliferative activity against C3H mouse MBT2 cells assessed as reduction in cell viability; assay type: functional, cell-based
[2] = Antiproliferative activity against mouse MB49 cells assessed as reduction in cell viability after 72 hrs by WST-8 assay; assay type: functional, cell-based; conditions: MB49, 72 h
[3] = Antitumor activity against mouse MB49 cells xenografted in C57BL/6 mouse bladder cancer model assessed as death rate at 1 mg/ml dosed via intravesical instillation through catheter for 2 hrs and measured after 28 days relative to control; assay type: functional
Summary of the method: (§2)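 MB49 cells (C57BL/6-derived) were injected by needle into the bladder smooth-muscle layer of anaesthetised C57BL/6 mice after laparotomy. The same day (day 0), a single intravesical instillation was given and held in the bladder for 2 h, with saline as the control. Deaths were recorded over 4 weeks, to day 28.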

[4] = AUC (0 to 6 hrs) in Sprague-Dawley rat at 32 mg/kg, po measured upto 6 hrs by HPLC analysis; assay type: ADME, organism-based; set-up: dose 32 mg/kg, time < 6 hr, route oral; conditions: in vivo
[5] = Cmax in Sprague-Dawley rat at 32 mg/kg, po measured after 15 mins by HPLC analysis; assay type: ADME, organism-based; set-up: dose 32 mg/kg, route oral; conditions: in vivo
[6] = Toxicity in C57BL/6 mouse bladder cancer model xenografted with mouse MB49 cells at 50 mg/ml dosed via intravesical instillation through catheter for 2 hrs and measured for 28 days; assay type: organism-based; conditions: in vivo, other
Summary of the method: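 […] model: a small number of MB49 cells (C57BL/6-derived) were injected by needle into the bladder smooth muscle of C57BL/6 mice after laparotomy under anaesthesia. Compound at 50 mg/mL was then given once by intravesical instillation and kept for 2 h. Day 0 was implantation/dosing, and survival was followed for 4 weeks. Saline, BCG (2 mg/mL) and pirarubicin (1 mg/mL) served as comparators.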

[7] = Antitumor activity against mouse MB49 cells xenografted in C57BL/6 mouse bladder cancer model assessed as death rate at 50 mg/ml dosed via intravesical instillation through catheter for 2 hrs and measured after 28 days relative to control; assay type: functional; summary of the method: as §2

SMILES | IC50 (DU-145) [µM] | IC50 (KK-47 cell line) [µM] | IC50 (T-24) [µM] | IC50 (PC-3) [µM] | IC50 (PNT1A) [µM] | IC50 (786-0) [µM] | IC50 (HEK293) [µM] | IC50 (L5178Y) [nM] | IC50 [1] [nM] | IC50 [2] [µM] | mortality [3] | AUC(0-t) at 6 h [4] [ng·h/mL] | Cmax [5] [ng/mL] | Activity [6] | mortality [7] [%]
Oc1ccc(N2CCN(CC(O)COc3cccc4ccccc34)CC2)c(O)c1 (stereo not drawn) | 11.6 | 9.6 | 13.4 | 30.3 | 29.9 | 17.5 | > 50 | – | – | – | – | – | – | – | –
COc1cccc2c1C(=O)c1c(O)c3c(c(O)c1C2=O)C[C@@](O)(C(=O)CO)C[C@@H]3O[C@H]1C[C@H](N)[C@H](O[C@@H]2CCCCO2)[C@H](C)O1 [PIRARUBICIN] | – | – | – | – | – | – | – | 23 | 22 | 0.022 | 70 - 80% | – | – | – | –
COc1cc(O)ccc1N1CCN(CC(O)COc2cccc3ccccc23)CC1 (stereo not drawn) | 17.2 | 11.8 | 10.5 | 24.4 | > 50 | 11.4 | > 50 | – | – | 12 | – | 204 | 397 | Non-Toxic | 30
Oc1ccccc1N1CCN(CC(O)COc2ccc(O)c3ccccc23)CC1 (stereo not drawn) | > 50 | 33 | 14.8 | 26.1 | 37.4 | 9.7 | > 50 | – | – | – | – | – | – | – | –
COc1ccccc1N1CCN(CC(O)COc2cccc3ccccc23)CC1 (stereo not drawn) [NAFTOPIDIL] | 21.1 | 19 | 18.5 | 31.2 | 27 | 13.3 | 47.3 | – | – | 23 | – | 202 | 110 | – | –
Oc1ccc(N2CCN(CC(O)COc3ccc(O)c4ccccc34)CC2)c(O)c1 (stereo not drawn) | 20.3 | 17.9 | 15.6 | 17.7 | 17.1 | 18.5 | 40.4 | – | – | – | – | – | – | – | –
COc1cc(O)ccc1N1CCN(CC(O)COc2ccc(O)c3ccccc23)CC1 (stereo not drawn) | > 50 | > 50 | 37.4 | 45.7 | 37.2 | 38.7 | > 50 | – | – | – | – | – | – | – | –
COc1ccccc1N1CCN(CC(O)COc2ccc(O)c3ccccc23)CC1 (stereo not drawn) | 35.1 | 17.6 | 16.1 | 28 | 34.9 | 46.9 | > 50 | – | – | – | – | – | – | – | –
Oc1ccccc1N1CCN(CC(O)COc2cccc3ccccc23)CC1 (stereo not drawn) | 18 | 18.9 | 18 | 21.7 | 22.2 | 18.7 | > 50 | – | – | – | – | – | – | – | –
